Assay results pooled from the literature.
Protocols differ between the studies behind these lines.
Organism: Trypanosoma cruzi
Effect on: parasite growth

C[C@@H]1[C@H](O)[C@@H](C)/C=C/C=C/C=C/C=C/C=C/C=C/C=C/[C@H](O[C@@H]2O[C@H](C)[C@@H](O)[C@H](N)[C@@H]2O)C[C@@H]2O[C@](O)(C[C@@H](O)C[C@@H](O)[C@H](O)CC[C@@H](O)C[C@@H](O)CC(=O)O[C@H]1C)C[C@H](O)[C@H]2C(=O)O  IC50 (NIH3T3; TULAHUEN; 96 h; intracellular, amastigote): 0.48 µM
Oc1cccc(-c2nc(N3CCC(c4ccccn4)C3)c3ccccc3n2)c1 (stereo not drawn)  IC50 (imaging; U2OS; intracellular, amastigote): 4.22 µM
C=C1CC[C@H]2C(C)=CC[C@H]3C(=C)C(=O)O[C@@H]3[C@@H]12  IC50 (72 h; epimastigote): 1.9 µM
COc1ccc(Nc2nc(-c3cccnc3)nc3ccccc23)cc1  IC50 (imaging; U2OS; intracellular, amastigote): 6.33 µM
CC1CS(=O)(=O)CCN1/N=C/c1ccc([N+](=O)[O-])o1 (stereo not drawn)  IC50 (epimastigote): 2.4 µM
CCCCCCCCCCCCCC#CC(=O)O  IC50 (rat Myoblast; intracellular, amastigote): 80 µM
O=C(N[C@H](CCc1ccccc1)C(=O)c1cc(Cc2ccccc2)on1)[C@H](Cc1ccccc1)NC(=O)N1CCOCC1  IC50 (TULAHUEN; intracellular, amastigote): > 64 µM
c1ccc2c(N3CCCCC3)nc(-c3cnccn3)nc2c1  IC50 (imaging; U2OS; intracellular, amastigote): 18.6 µM
O=C(N[C@@H](Cc1ccccc1)C(=O)c1nc2ccccc2o1)[C@H](Cc1ccccc1)NC(=O)N1CCOCC1  IC50 (TULAHUEN; intracellular, amastigote): 31.5 µM
COc1ccc(Nc2nc(-c3ccc(C)cc3)nc3ccccc23)cc1  IC50 (imaging; U2OS; intracellular, amastigote): 3.09 µM
O=C(Nc1ccc2c(c1)B(O)OC2)Nc1ccc(F)c(C(F)(F)F)c1  IC50 (TULAHUEN; intracellular, amastigote): 6.6 µM
C[Si](C)(C)c1cc(C(=O)[C@H](Cc2ccccc2)NC(=O)[C@H](Cc2ccccc2)NC(=O)N2CCOCC2)no1 (single isomer, unassigned)  IC50 (TULAHUEN; intracellular, amastigote): > 64 µM
O=C(Nc1ccnc(C(F)(F)F)c1)Nc1cccc2c1OC(F)(F)O2  IC50 (TULAHUEN; intracellular, amastigote): 2.9 µM
O=C(N[C@@H](Cc1ccccc1)C(=O)c1ncc(-c2ccccc2)o1)[C@H](Cc1ccccc1)NC(=O)N1CCOCC1  IC50 (TULAHUEN; intracellular, amastigote): 29.1 µM
c1ccc(CN2CCN(c3nc(-c4ccccn4)nc4ccccc34)CC2)cc1  IC50 (imaging; U2OS; intracellular, amastigote): 3 µM
